hDAT+cocaine: changed hDAT dopamine uptake under cocaine IC80, either direction, primary screen, cocaine antagonist project, cell-based, LLC-PK1 hDAT, [14C]-dopamine uptake, MLSMR; LLC-PK1 hDAT cells, [14C]-dopamine uptake with cocaine IC80; actives deviate in either direction; B-score at 10 µM; 110,000 compounds, 1.3% hits; Sodium-dependent dopamine transporter (Homo sapiens), Q01959; AID 449768, 2010;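 active = Z score or B-score, a plate-position-corrected score, falls beyond the plate's 99.7% confidence bounds, in either direction; inactive = both scores lie inside the 99.7% bounds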
Target sequence (Q01959 whole entry, looked up): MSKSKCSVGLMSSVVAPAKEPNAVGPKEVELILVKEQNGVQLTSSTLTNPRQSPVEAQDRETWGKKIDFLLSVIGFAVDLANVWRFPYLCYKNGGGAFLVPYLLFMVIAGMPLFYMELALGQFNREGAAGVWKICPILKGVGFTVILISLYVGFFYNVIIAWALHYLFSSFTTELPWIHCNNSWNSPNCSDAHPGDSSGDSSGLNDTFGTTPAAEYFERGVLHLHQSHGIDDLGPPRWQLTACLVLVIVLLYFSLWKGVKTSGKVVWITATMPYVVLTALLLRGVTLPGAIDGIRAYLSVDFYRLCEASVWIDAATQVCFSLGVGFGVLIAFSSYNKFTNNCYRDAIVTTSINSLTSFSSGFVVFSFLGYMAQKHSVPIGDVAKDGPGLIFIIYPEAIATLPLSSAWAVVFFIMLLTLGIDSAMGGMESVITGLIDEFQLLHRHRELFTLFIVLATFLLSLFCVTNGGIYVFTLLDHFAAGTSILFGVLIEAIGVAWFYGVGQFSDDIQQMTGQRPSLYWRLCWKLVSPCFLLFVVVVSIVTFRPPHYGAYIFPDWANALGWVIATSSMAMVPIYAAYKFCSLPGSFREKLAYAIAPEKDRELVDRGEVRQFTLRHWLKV
M1 antagonist: antagonists of rat M1 muscarinic receptor; CHO-M1 cells, Fluo-4 calcium, ACh EC80 antagonist mode; active compounds read low; B-score at 10 µM; 64,000 compounds, 3.4% hits;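 active = calcium fluorescence response, raw or row-and-column corrected B-score, differing from the plate sample mean either way at a set confidence level, mostly lower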
M1 ag: M1 muscarinic receptor agonists, primary screen, CHO-M1 cells, Fluo-4 calcium, agonist mode. Muscarinic acetylcholine receptor M1. Fluo-4 calcium fluorescence; active compounds read high. B-score at 10 µM. 64,000 compounds, 3% hits;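 active = fluorescence rise, raw or as B-score row- and column-corrected plate score, outside the 99.7% band of its plate's samples, either direction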
Jurkat tox 60K: cytotoxicity toward Jurkat T cells, primary screen, cytotoxicity control, cell-based, Jurkat E6.1, 60K MLSMR library; inhibition, % at 4 µM; Jurkat E6.1 viability, ATP luminescence, 48 h; 56,000 compounds, 1.2% hits;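 active = inhibition above the mean inhibition of all tested compounds plus 3 SD, cut at about 28% in these data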
D1 mod: D1 CRE-luciferase signal change, two-sided – cell-based, HEK293 D1, dopamine EC30, D1 allosteric modulator project, primary screen; B-score at 10 µM; 58,000 compounds, 5.9% hits; dopamine EC30 potentiation; actives deviate in either direction; D(1A) dopamine receptor (Homo sapiens), P21728;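 active = luminescence count or its row- and column-corrected plate score outside the 99.7% band of the plate's sample wells, on either side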
HEK293 NFkB inh: inhibitors of PMA/ionomycin-induced NF-kB reporter, primary screen, antigen receptor NF-kB inhibitor project, cell-based, HEK-293 luciferase reporter, luminescence; inhibition, % at 3 µM; HEK-293 NF-kB luciferase reporter; 62,000 compounds, 0.21% hits; AID 465, 2006;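 active = inhibition above the mean of all tested compounds plus 3 SD, cut at about 40% in these data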
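Timing: 1 h pretreatment, 16 h stimulation, 37 °C; system: HEK-293 cells with stable firefly luciferase reporter driven by four HIV NF-kB elements; doses: 3 µM once, 0.30% DMSO; measured by: luciferase luminescence; control set: DMSO and 10 µM reference inhibitor; repeats: single test; reagent: PMA plus ionomycin mix as NF-kB-activating stimulus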
Large screens that a line does not name were inactive. The list is not random: actives were taken first. Their share in the collection is about 7.6%.

O=C(c1cc2ccccc2oc1=O)N(Cc1cccs1)Cc1ccccc1Cl	hDAT+cocaine 2.5 (no result: M1 antagonist, M1 ag, Jurkat tox 60K, D1 mod, HEK293 NFkB inh)
Cc1nn(C)cc1CN(C)C(=O)c1nn2c(c1Cl)NC(c1cccs1)CC2C(F)(F)F (stereo not drawn)	hDAT+cocaine 3.5
CC(=O)c1c(N2CCN(Cc3ccccc3)CC2)[nH]c(-c2ccccc2)nc1=S	Jurkat tox 60K 38
O=C(N1CCOCC1)C1(c2ccccc2)CCCCC1	none
N#CCC1c2ccccc2CCN1C(=O)Nc1ccc(Cl)cc1 (stereo not drawn)	hDAT+cocaine -3.2 (no result: M1 antagonist, M1 ag, Jurkat tox 60K, D1 mod, HEK293 NFkB inh)
CCN(CC)S(=O)(=O)c1ccc(Cl)c(C(=O)NC)c1	D1 mod -5.2
O=C(NCc1ccco1)c1cc(-c2ccccc2)nn1CC1CC(c2cccnc2)=NO1 (stereo not drawn)	hDAT+cocaine 2.1 (no result: M1 antagonist, M1 ag, Jurkat tox 60K, D1 mod, HEK293 NFkB inh)
CC(C)c1ccc(C(C(=O)NC(C)(C)C)N(C(=O)CNC(=O)c2ccco2)c2cccnc2)cc1 (stereo not drawn)	none (no result: M1 antagonist, M1 ag, Jurkat tox 60K, D1 mod, HEK293 NFkB inh)
COC(=O)c1[nH]c2ccc(C)cc2c1NC(=O)CN1CCCC(C)(C)C1	none
O=C(CCc1ccccc1)Nc1ccc(N2CCOCC2)cc1	none (no result: M1 antagonist, M1 ag)
COc1cccc(NC(=O)CSc2nc3c(c(-c4ccco4)c2C#N)CCCC3)c1	M1 ag -2.6
Cc1ccc(C(C(=O)NCc2ccco2)N(CCc2ccccc2)C(=O)Cn2nnc3ccccc32)o1 (stereo not drawn)	D1 mod -4.3 (no result: hDAT+cocaine)
CCOC(=O)Cc1nnc(NC(=O)CC)s1	none
Cc1cc(C)c(COCc2cc(/C=N/O)c(C)cc2C)cc1/C=N/O	none (no result: M1 antagonist, M1 ag, Jurkat tox 60K, D1 mod, HEK293 NFkB inh)
CCOC(=O)c1c(C)c(C(=O)N2CCc3ccccc3C2)c(C)n1CC	hDAT+cocaine 2.5
Cc1oc(-c2ccccc2Cl)nc1CSCC(=O)NC1CCCC1	none (no result: M1 antagonist, M1 ag, Jurkat tox 60K, D1 mod, HEK293 NFkB inh)
Cc1ccc2c(CSc3nc4ccccc4c(=O)n3CCCO)cc(=O)oc2c1	M1 ag 10 (no result: hDAT+cocaine)
CCOC(=O)c1c(C)c(C(=O)NCc2cccs2)c(C)n1CC	hDAT+cocaine 2.8
CCc1cc2c(=O)n(Cc3ccco3)c(SCc3c(C)noc3C)nc2s1	Jurkat tox 60K 88.2
Cc1[nH]c2ccccc2c1SCc1ccccc1	hDAT+cocaine -2.7 (no result: M1 antagonist, M1 ag, Jurkat tox 60K, D1 mod, HEK293 NFkB inh)
Cc1cc(C)c2nc(SCCc3ccccc3)nc(C)c2c1	none (no result: M1 antagonist, M1 ag, Jurkat tox 60K, D1 mod, HEK293 NFkB inh)
CCOc1ccccc1NC(=O)C1C2C=CC(C2)C1C(=O)O (stereo not drawn)	none (no result: M1 antagonist, M1 ag, Jurkat tox 60K, D1 mod, HEK293 NFkB inh)
CCc1nnc(NC(=O)c2cc(S(=O)(=O)N(CC)CC)ccc2Cl)s1	none (no result: M1 antagonist, M1 ag, Jurkat tox 60K, D1 mod, HEK293 NFkB inh)
Cc1cc(Cl)ccc1OCC(=O)OC(C)C(=O)N(C)C (stereo not drawn)	none (no result: Jurkat tox 60K, D1 mod, HEK293 NFkB inh)
COC(=O)Cc1[nH]nc2c1C1(CCSCC1)C(C#N)=C(N)O2	none (no result: D1 mod)
CCCCNC(=O)CCSc1nc2nc(C)cc(C)n2n1	none
NC(=O)C1CCN(C(=O)c2ccco2)CC1	none (no result: M1 antagonist, M1 ag, Jurkat tox 60K, D1 mod, HEK293 NFkB inh)
COc1ccc(Cn2nnnc2C(c2ccccc2)N2CCN(C3CCCC3)CC2)cc1 (stereo not drawn)	M1 antagonist 1.86
C=CCn1c(SCCOC)nc2c1c(=O)[nH]c(=O)n2C	none
COc1ccccc1N1CCN(c2nc(N)c(C#N)c(CC#N)c2C#N)CC1	none (no result: Jurkat tox 60K, D1 mod)
O=c1c2ccccc2nnn1CSc1nnc(-c2cccs2)n1Cc1ccccc1	Jurkat tox 60K 28
Cc1ccc(-c2nnc(NC3CCCCC3)c3ccccc23)cc1S(=O)(=O)N1CCN(C)CC1	hDAT+cocaine 1.9 (no result: M1 antagonist, M1 ag, Jurkat tox 60K, D1 mod, HEK293 NFkB inh)
Nc1ccc(Cl)cc1/C(=N/O)c1ccccc1	none (no result: Jurkat tox 60K, D1 mod, HEK293 NFkB inh)
COc1ccc2[nH]c(=O)c(CN(C(=O)c3ccncc3)C(C)(C)C)cc2c1	none
CC(C)CC(NC(=O)C(CC(C)C)NC(=O)OC(C)(C)C)C(=O)O (stereo not drawn)	none
Cc1cc(C)n2nc(SCC(=O)N(C(C)C)C(C)C)nc2n1	hDAT+cocaine -8.9
COc1ccccc1S(=O)(=O)Cc1ccc(C(=O)NCc2cccs2)o1	M1 antagonist 2.17
CN1CCC(N2CCCC(C(=O)O)C2)CC1 (stereo not drawn)	none (no result: M1 antagonist, M1 ag, Jurkat tox 60K, D1 mod, HEK293 NFkB inh)
CC(NC(=O)OC1CCCCC1)N1C(=O)C2C3C=CC(C3)C2C1=O (stereo not drawn)	none
CCc1cc2c(NCCO)ncnc2s1	none

Source: PubChem (several laboratories)
